Assay results from different studies.
Lines come from different studies, so protocols differ.
Target: Serine/threonine-protein kinase 33 (STK33, Homo sapiens, UniProt Q9BYT3)

Cn1cncc1[C@](O)(COc1ccc(C#N)cc1-c1ccc(OC(F)(F)F)cc1)c1ccc(C#N)cc1
remaining binding (cell-free assay, competition with immobilised ligand; 1 µM): 74%

COc1cc(Nc2ncc(F)c(Nc3ccc4c(n3)NC(=O)C(C)(C)O4)n2)cc(OC)c1OC
inhibition (binding; 10 µM): 85%

CCOC(=O)c1c(C)[nH]c(/C=C2\C(=O)Nc3ccccc32)c1C
remaining activity (enzyme activity, inhibitor, radiometric; 0.5 µM): 83.7%

Nc1ncc(-c2nc(N3CCOCC3)nc(N3CCOCC3)n2)c(C(F)F)n1
remaining binding (binding, competition with immobilised ligand; 10 µM): 94%

CC(C)(C)c1nc(-c2cccc(NS(=O)(=O)c3c(F)cccc3F)c2F)c(-c2ccnc(N)n2)s1
remaining activity (enzyme activity, inhibitor, radiometric; 1 µM): 76%

Cn1cc(-c2cc(F)cc(N3CCn4c(cc5c4CCCC5)C3=O)c2CO)cc(Nc2ccc(N3CCN(C4COC4)CC3)cn2)c1=O
inhibition (enzyme activity, inhibitor; 0.1 µM): -5%

CC(C)(C)c1nc2c(s1)c1nc(N)ncc1c1ccc(NS(=O)(=O)c3c(F)cccc3F)c(F)c12
remaining activity (enzyme activity, inhibitor, radiometric; 1 µM): 82%

N#CC1(c2ccccn2)CCN(Cc2cc(C(=O)O)c(=O)n3ccccc23)CC1
remaining binding (cell-free assay, competition with immobilised ligand; 1 µM): 56%

Cc1nn(C)cc1-c1nc2c(N3CCN(Cc4ccc(Cl)cc4)CC3)c(Cl)cnc2[nH]1
remaining binding (binding, competition with immobilised ligand; 1 µM): 100%

Cn1cc(-c2cccc(N3CCc4c(sc5c4CC(C)(C)C5)C3=O)c2CO)cc(Nc2ccncn2)c1=O
inhibition (enzyme activity, inhibitor; 1 µM): 2%

COc1ncccc1-c1cnn2ccc(N3CCN(C(=O)OC(C)C)CC3)nc12
remaining binding (binding, competition with immobilised ligand; 1 µM): 100%

Nc1ccc2ncnc(NCCc3ccc(Oc4ccccc4)cc3)c2c1
remaining activity (enzyme activity, inhibitor, radiometric; 0.5 µM): 101%
